The target in one data set is T1, Caspase 6 (Homo sapiens, UniProt P55212).
T1 sequence (P55212 24-179 limits assumed): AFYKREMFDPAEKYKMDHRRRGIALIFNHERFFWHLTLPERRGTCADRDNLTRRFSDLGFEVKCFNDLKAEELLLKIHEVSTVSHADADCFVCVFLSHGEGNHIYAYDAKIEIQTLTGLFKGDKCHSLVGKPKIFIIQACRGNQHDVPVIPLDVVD
T1 sequence (P55212 194-293 limits assumed): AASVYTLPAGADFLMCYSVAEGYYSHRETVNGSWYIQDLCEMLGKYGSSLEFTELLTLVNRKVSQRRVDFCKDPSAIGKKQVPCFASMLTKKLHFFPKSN
Particulars: read-out: Ki caspase 6; cited from earlier work.

For data set [1], the target named is T2, Caspase 3 (Homo sapiens, UniProt P42574).
T2 sequence (P42574 29-175 limits assumed): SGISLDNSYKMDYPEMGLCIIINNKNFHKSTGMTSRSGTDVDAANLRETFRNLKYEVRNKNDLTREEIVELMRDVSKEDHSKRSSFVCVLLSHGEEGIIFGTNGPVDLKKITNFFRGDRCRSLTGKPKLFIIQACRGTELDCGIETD
T2 sequence (P42574 176-277 limits assumed): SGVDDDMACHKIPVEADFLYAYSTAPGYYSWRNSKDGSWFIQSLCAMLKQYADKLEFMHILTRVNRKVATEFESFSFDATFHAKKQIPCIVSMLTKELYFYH
Conditions: cited from earlier work.

Data set [2] has as its target T2, Caspase 3. The data set is described as follows: Reaction Biology caspase panel. The class given is biochemical. Conditions: read-out: Caspase 3 IC50; (Z-DEVD)2-R110 substrate; three separate experiments.
Data set [3] is described as follows: Aqueous degradation study by LCMS over 96 hours. Type of data set: physicochemical. Particulars: up to 96 hours.
Data set [4] deals with T3, Caspase 9 (Homo sapiens, UniProt P55211).
T3 sequence (P55211 1-315 limits assumed): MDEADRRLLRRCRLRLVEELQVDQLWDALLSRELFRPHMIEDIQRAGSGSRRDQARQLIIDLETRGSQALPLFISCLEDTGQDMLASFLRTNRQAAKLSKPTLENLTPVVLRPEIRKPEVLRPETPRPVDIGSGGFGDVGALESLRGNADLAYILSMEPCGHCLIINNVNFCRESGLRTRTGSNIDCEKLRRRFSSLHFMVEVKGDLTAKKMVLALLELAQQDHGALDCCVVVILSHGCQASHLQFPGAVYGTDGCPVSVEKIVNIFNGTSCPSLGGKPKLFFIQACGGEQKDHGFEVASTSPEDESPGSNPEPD
T3 sequence (P55211 331-416 limits assumed): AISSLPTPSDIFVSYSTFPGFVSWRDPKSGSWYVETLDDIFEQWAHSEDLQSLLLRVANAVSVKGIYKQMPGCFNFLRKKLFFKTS
Conditions: read-out: Ki caspase 9; cited from earlier work.

Data set [5] concerns the target T3, Caspase 9. The data set is described as follows: Reaction Biology caspase panel. The class given is biochemical. Particulars: read-out: Caspase 9 IC50; (Z-LEHD)2-R110 substrate; three separate experiments.
The target of another data set is T4, Caspase 7 (Homo sapiens, UniProt P55210).
T4 sequence (P55210 24-198 limits assumed): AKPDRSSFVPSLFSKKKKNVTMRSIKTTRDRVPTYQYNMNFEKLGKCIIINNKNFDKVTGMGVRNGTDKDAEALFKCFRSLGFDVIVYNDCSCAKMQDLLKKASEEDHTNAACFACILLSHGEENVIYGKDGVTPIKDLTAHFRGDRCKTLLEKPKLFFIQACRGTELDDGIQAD
T4 sequence (P55210 207-303 limits assumed): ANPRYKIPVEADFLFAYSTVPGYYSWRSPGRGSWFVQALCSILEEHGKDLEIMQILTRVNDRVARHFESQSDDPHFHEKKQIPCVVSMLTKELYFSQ
The data set is described as follows: Reaction Biology caspase panel. The class given is biochemical. Conditions: read-out: Caspase 7 IC50; (Z-DEVD)2-R110 substrate; three separate experiments.

The subject of another data set is cathepsin B. Particulars: cited from earlier work.
For another data set, the target named is T5, Caspase 10 (Homo sapiens, UniProt Q92851).
T5 sequence (Q92851 220-415 limits assumed): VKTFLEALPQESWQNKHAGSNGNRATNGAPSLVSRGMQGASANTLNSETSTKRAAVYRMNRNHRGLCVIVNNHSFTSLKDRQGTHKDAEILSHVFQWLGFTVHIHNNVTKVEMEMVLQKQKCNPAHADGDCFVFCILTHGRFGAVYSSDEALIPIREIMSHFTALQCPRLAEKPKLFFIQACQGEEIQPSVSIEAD
T5 sequence (Q92851 416-521 limits assumed): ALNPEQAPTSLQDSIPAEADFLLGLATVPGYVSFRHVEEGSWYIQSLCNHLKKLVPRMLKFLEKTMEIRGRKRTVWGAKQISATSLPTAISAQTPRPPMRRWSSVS
The data set is described as follows: Reaction Biology caspase panel. Type of data set: biochemical. Particulars: read-out: Caspase 10 IC50; (Z-LEHD)2-R110 substrate; three separate experiments.

The nature of a further data set: Microsomal stability. Type of data set: in vitro ADME, human. Conditions: human, liver microsomes. In outline: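 Human microsomal stability, profiled by a contract lab alongside internal control compounds. Includes minus-NADPH and minus-compound control incubations.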
(In general: Microsomes from liver hold many membrane-bound enzymes, among them those of drug oxidation.)

The target in the next data set is T6, Caspase 4 (Homo sapiens, UniProt P49662).
T6 sequence (P49662 81-270 limits assumed): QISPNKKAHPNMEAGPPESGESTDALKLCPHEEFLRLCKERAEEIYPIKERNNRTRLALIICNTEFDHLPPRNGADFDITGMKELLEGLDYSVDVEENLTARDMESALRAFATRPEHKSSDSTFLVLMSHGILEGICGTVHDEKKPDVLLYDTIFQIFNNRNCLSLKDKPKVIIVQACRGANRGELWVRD
T6 sequence (P49662 290-377 limits assumed): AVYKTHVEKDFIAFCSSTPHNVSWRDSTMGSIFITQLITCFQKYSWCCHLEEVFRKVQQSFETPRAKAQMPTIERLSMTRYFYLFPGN
The data set is described as follows: Reaction Biology caspase panel. Type of data set: biochemical. Particulars: read-out: Caspase 4 IC50; (Z-LEHD)2-R110 substrate; three separate experiments.

The test system of the next data set is granzyme B. Conditions: cited from earlier work.
In a further data set the target is T7, caspase 1 (Homo sapiens, UniProt P29466).
T7 sequence (P29466 120-297 limits assumed): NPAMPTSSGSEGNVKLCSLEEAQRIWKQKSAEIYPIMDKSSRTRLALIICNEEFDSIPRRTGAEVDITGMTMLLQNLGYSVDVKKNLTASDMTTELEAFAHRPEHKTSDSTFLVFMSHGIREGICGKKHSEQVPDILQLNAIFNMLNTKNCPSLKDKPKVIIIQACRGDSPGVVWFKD
T7 sequence (P29466 317-404 limits assumed): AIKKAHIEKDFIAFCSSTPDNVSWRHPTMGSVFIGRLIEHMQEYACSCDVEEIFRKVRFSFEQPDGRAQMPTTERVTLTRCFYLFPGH
Particulars: read-out: Ki caspase 1; cited from earlier work.

The structures appear in SMILES notation. pIC50, pKi: −log10 of the molar value.

In the case of `CC(C)(C)[C@H](NC(=O)c1ccc(N)c(Cl)c1)C(=O)N1CCC[C@H]1C(=O)N[C@H](C=O)CC(=O)O` [Compound 2b, reference compound], the pKi – broadly, −log10 of the Ki, conventionally taken in molar units – on Caspase 6 was 6.25; at Caspase 9 [4] it was 5.99; at caspase 1 it was > 9.00. In addition, the “activity against caspase 3” value at Caspase 3 [1] is listed as “little activity”. Further, the pIC50 (as a rule, −log10 of the IC50, conventionally taken in molar units) on Caspase 3 [2] is < 5.00; at Caspase 9 [5] it was 8.29; on Caspase 7, < 5.00; on Caspase 10, 7.18; on Caspase 4 it was 7.84. The “aqueous stability (in words)” value was “very stable” in data set [3] (acidic (pH 2)), “moderate” in data set [3] (basic (pH 8)) and “very stable” in data set [3] (neutral (pH 7)). For the same molecule, in the data set on cathepsin B, the “activity against cathepsin B” value is recorded as “little activity”. Moreover, the “Microsomal Stability CLint” value in “Microsomal stability” is reported as 6.72 μL/min/mg protein. Further, the “Microsomal Stability t1/2” value in “Microsomal stability” is 3.43 h. Further, the “activity against granzyme B” value in the data set with granzyme B is on record as “little activity”.
